From PMC2728397 (The Journal of Cell Biology, 2009)

B1: WT Bim: wild-type Bim protein in thymocyte lysates (protein)
chain: MAKQPSDVSSECDREGGQLQPAERPPQLRPGAPTSLQTEPQGNPDGEGDRCPHGSPQGPLAPPASPGPFATRSPLFIFVRRSSLLSRSSSGYFSFDTDRSPAPMSCDKSTQTPSPPCQAFNHYLSAMASIRQSQEEPEDLRPEIRIAQELRRIGDEFNETYTRRVFANDYREAEDHPQMVILQLLRFIFRLVWRRH

Assays:
thymocytes (Bim level) = experiment: Bim expression in thymocytes; type: cell-based, mouse; settings: mutant and WT thymocytes; Western blot
Bcl-xL = experiment: Coimmunoprecipitation from thymocyte lysates, Bcl-xL; type: binding, mouse; settings: 1% Triton X-100 buffer, pH 7.4, anti-Bim 3C5
Procedure, shortened: (§1)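 Thymocytes came from WT and Bim BH3-replacement knockin mice. Cells were lysed in 20 mM Tris pH 7.4, 135 mM NaCl, 1.5 mM MgCl2, 1 mM EGTA, 10% glycerol, 1% Triton X-100 and protease inhibitors. Bim was immunoprecipitated with rat mAb 3C5 (N-terminal epitope, all isoforms and mutants). Partners were shown by SDS-PAGE/Western blot with ECL: hamster mAb 3F11 (Bcl-2), rabbit polyclonals (Bcl-xL, Mcl-1).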

Mcl-1 = experiment: Coimmunoprecipitation from thymocyte lysates, Mcl-1; type: binding, mouse; settings: 1% Triton X-100 buffer, pH 7.4, anti-Bim 3C5
Procedure, shortened: as §1

Bcl-2 = experiment: Coimmunoprecipitation from thymocyte lysates, Bcl-2; type: binding, mouse; settings: 1% Triton X-100 buffer, pH 7.4, anti-Bim 3C5
Procedure, shortened: as §1

Molecule	Bim expression (thymocytes (Bim level))	coimmunoprecipitation with Bcl-xL (Bcl-xL)	coimmunoprecipitation with Mcl-1 (Mcl-1)	coimmunoprecipitation with Bcl-2 (Bcl-2)
C[C@H](CCC(=O)O)C[C@H](C)C[C@H](C)C(=O)/C=C(\O)[C@H](C)C[C@H](C)C/C=C/[C@@H](C)[C@@H](O)[C@@H](C)[C@@H](O)C[C@@H]1CC[C@@](C)([C@H]2CC[C@@](C)([C@@H](C)O)O2)O1 [ionomycin]	increased Bim expression comparably in both the mutant and WT thymocytes	–	–	–
B1	–	bound all of these prosurvival proteins	bound all of these prosurvival proteins	bound all of these prosurvival proteins
